# Experiments:
# Micrococcus luteus [1] = test: Antibacterial activity against Micrococcus luteus MTCC 2470 after 24 hrs by well diffusion assay; type: functional; conditions: MTCC 2470, 24 h
# Staphylococcus aureus [2] = test: Antibacterial activity against Staphylococcus aureus MTCC 96 after 24 hrs by well diffusion assay; type: functional; conditions: MTCC 96, 24 h
# Staphylococcus aureus [3] = test: Antibacterial activity against Staphylococcus aureus MLS-16 MTCC 2940 after 24 hrs by well diffusion assay; type: functional; conditions: MLS-16 MTCC 2940, 24 h
# Candida albicans [4] = test: Antifungal activity against Candida albicans MTCC 3017 after 24 hrs by well diffusion assay; type: functional; conditions: MTCC 3017, 24 h
# Method in brief: (§1)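 Well diffusion screen against Candida and related fungal strains. Read-out is MIC in µg/mL, with miconazole as the reference drug.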
# Bacillus subtilis [5] = test: Antibacterial activity against Bacillus subtilis MTCC 121 after 24 hrs by well diffusion assay; type: functional; conditions: MTCC 121, 24 h
# Escherichia coli = test: Antibacterial activity against Escherichia coli MTCC 739 after 24 hrs by well diffusion assay; type: functional; conditions: MTCC 739, 24 h
# Raoultella planticola = test: Antibacterial activity against Klebsiella planticola MTCC 530 after 24 hrs by well diffusion assay; type: functional; conditions: MTCC 530, 24 h
# Pseudomonas aeruginosa = test: Antibacterial activity against Pseudomonas aeruginosa MTCC 2453 after 24 hrs by well diffusion assay; type: functional; conditions: MTCC 2453, 24 h
# Micrococcus luteus [6] = test: Bactericidal activity against Micrococcus luteus MTCC 2470 after 24 hrs; type: functional; conditions: MTCC 2470, 24 h
# Method in brief: (§2)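 Minimum bactericidal concentration was determined on four Gram-positive strains, for the compounds active in the preliminary antibacterial screen.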
# Bacillus subtilis [7] = test: Bactericidal activity against Bacillus subtilis MTCC 121 after 24 hrs by well diffusion assay; type: functional; conditions: MTCC 121, 24 h; method in brief: as §2
# Micrococcus luteus [8] = test: Antibiofilm activity against Micrococcus luteus MTCC 2470 after 24 hrs by crystal violet staining based method; type: functional, organism-based; conditions: MTCC 2470, 24 h
# Method in brief: (§3)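 Biofilm inhibition was tested on the four Gram-positive strains, using crystal violet staining.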
# Bacillus subtilis [9] = test: Antibiofilm activity against Bacillus subtilis MTCC 121 after 24 hrs by well diffusion assay by crystal violet staining based method; type: functional, organism-based; conditions: MTCC 121, 24 h; method in brief: as §3
# [10] = Cytotoxicity against human DU145 cells by MTT assay; type: functional, cell-based; conditions: DU-145
# HepG2 = test: Cytotoxicity against human HepG2 cells by MTT assay; type: functional, cell-based
# [11] = Cytotoxicity against human SKOV3 cells by MTT assay; type: functional, cell-based; conditions: SK-OV-3
# MDA-MB-231 = test: Cytotoxicity against human MDA-MB-231 cells by MTT assay; type: functional, cell-based
# Staphylococcus aureus [12] = test: Bactericidal activity against Staphylococcus aureus MTCC 96 after 24 hrs; type: functional; conditions: MTCC 96, 24 h; method in brief: as §2
# Staphylococcus aureus [13] = test: Bactericidal activity against Staphylococcus aureus MLS-16 MTCC 2940 after 24 hrs; type: functional; conditions: MLS-16 MTCC 2940, 24 h; method in brief: as §2
# Staphylococcus aureus [14] = test: Antibiofilm activity against Staphylococcus aureus MTCC 96 after 24 hrs by crystal violet staining based method; type: functional, organism-based; conditions: MTCC 96, 24 h; method in brief: as §3
# Staphylococcus aureus [15] = test: Antibiofilm activity against Staphylococcus aureus MLS-16 MTCC 2940 after 24 hrs by crystal violet staining based method; type: functional, organism-based; conditions: MLS-16 MTCC 2940, 24 h; method in brief: as §3
# Candida albicans [16] = test: Antifungal activity against Candida albicans MTCC 183 after 24 hrs by well diffusion assay; type: functional; conditions: MTCC 183, 24 h; method in brief: as §1
# Candida albicans [17] = test: Antifungal activity against Candida albicans MTCC 227 after 24 hrs by well diffusion assay; type: functional; conditions: MTCC 227, 24 h; method in brief: as §1
# Candida albicans [18] = test: Antifungal activity against Candida albicans MTCC 854 after 24 hrs by well diffusion assay; type: functional; conditions: MTCC 854, 24 h; method in brief: as §1
# Candida albicans [19] = test: Antifungal activity against Candida albicans MTCC 1637 after 24 hrs by well diffusion assay; type: functional; conditions: MTCC 1637, 24 h; method in brief: as §1
# Candida albicans [20] = test: Antifungal activity against Candida albicans MTCC 3018 after 24 hrs by well diffusion assay; type: functional; conditions: MTCC 3018, 24 h; method in brief: as §1
# Candida albicans [21] = test: Antifungal activity against Candida albicans MTCC 3958 after 24 hrs by well diffusion assay; type: functional; conditions: MTCC 3958, 24 h; method in brief: as §1
# Candida albicans [22] = test: Antifungal activity against Candida albicans MTCC 4748 after 24 hrs by well diffusion assay; type: functional; conditions: MTCC 4748, 24 h; method in brief: as §1
# Candida albicans [23] = test: Antifungal activity against Candida albicans MTCC 7315 after 24 hrs by well diffusion assay; type: functional; conditions: MTCC 7315, 24 h; method in brief: as §1
# Candida parapsilosis [24] = test: Antifungal activity against Candida parapsilosis MTCC 1744 after 24 hrs by well diffusion assay; type: functional; conditions: Lodderomyces parapsilosis, MTCC 1744, 24 h; method in brief: as §1
# [Candida] aaseri = Antifungal activity against Candida aaseri MTCC 1962 after 24 hrs by well diffusion assay; type: functional; conditions: Yamadazyma aaseri, MTCC 1962, 24 h; method in brief: as §1
# Nakaseomyces glabratus = test: Antifungal activity against Candida glabrata MTCC 3019 after 24 hrs by well diffusion assay; type: functional; conditions: MTCC 3019, 24 h; method in brief: as §1
# Pichia kudriavzevii = test: Antifungal activity against Pichia kudriavzevii MTCC 3020 after 24 hrs by well diffusion assay; type: functional; conditions: MTCC 3020, 24 h; method in brief: as §1
# Pichia sporocuriosa = test: Antifungal activity against Issatchenkia hanoiensis MTCC 4755 after 24 hrs by well diffusion assay; type: functional; conditions: MTCC 4755, 24 h; method in brief: as §1
# Candida parapsilosis [25] = test: Inhibition of ergosterol biosynthesis in Candida parapsilosis MTCC 1744 assessed as mean ergosterol content at 2 ug/ml after 20 hrs by spectrophotometric analysis (Rvb=1.62 +/- 0.08 ug/ml); type: functional
# Candida parapsilosis [26] = test: Inhibition of ergosterol biosynthesis in Candida parapsilosis MTCC 1744 assessed as mean ergosterol content at 4 ug/ml after 20 hrs by spectrophotometric analysis (Rvb=1.62 +/- 0.08 ug/ml); type: functional
# Candida parapsilosis [27] = test: Inhibition of ergosterol biosynthesis in Candida parapsilosis MTCC 1744 assessed as mean ergosterol content at 8 ug/ml after 20 hrs by spectrophotometric analysis (Rvb=1.62 +/- 0.08 ug/ml); type: functional
# Candida parapsilosis [28] = test: Inhibition of ergosterol biosynthesis in Candida parapsilosis MTCC 1744 assessed as mean ergosterol content at 16 ug/ml after 20 hrs by spectrophotometric analysis (Rvb=1.62 +/- 0.08 ug/ml); type: functional
compound,measurement,setting,value
CCCCCCCCC(CCCCCCCCC(=O)OC)SCC(=O)NCC(=O)OC (stereo unspecified),MIC,Micrococcus luteus [1],15.6 µg/mL
same,MIC,Staphylococcus aureus [2],> 125 µg/mL
same,MIC,Staphylococcus aureus [3],> 125 µg/mL
same,MIC,Candida albicans [4],31.2 µg/mL
same,MIC,Bacillus subtilis [5],7.8 µg/mL
same,MIC,Escherichia coli,> 125 µg/mL
same,MIC,Raoultella planticola,> 125 µg/mL
same,MIC,Pseudomonas aeruginosa,> 125 µg/mL
same,MBC,Micrococcus luteus [6],31.2 µg/mL
same,MBC,Bacillus subtilis [7],3.9 µg/mL
same,IC50,Micrococcus luteus [8],8.2 µM
same,IC50,Bacillus subtilis [9],4.4 µM
same,IC50,[10],30.8 µM
same,IC50,HepG2,29.6 µM
same,IC50,[11],25.2 µM
same,IC50,MDA-MB-231,31.4 µM
CCCCCCCCC(CCCCCCCCC(=O)OC)SCC(=O)N[C@@H](Cc1ccccc1)C(=O)OC (stereo partly specified),MIC,Micrococcus luteus [1],> 125 µg/mL
same,MIC,Staphylococcus aureus [2],> 125 µg/mL
same,MIC,Staphylococcus aureus [3],> 125 µg/mL
same,MIC,Candida albicans [4],> 125 µg/mL
same,MIC,Bacillus subtilis [5],> 125 µg/mL
same,MIC,Escherichia coli,> 125 µg/mL
same,MIC,Raoultella planticola,> 125 µg/mL
same,MIC,Pseudomonas aeruginosa,> 125 µg/mL
same,IC50,[10],49.1 µM
same,IC50,HepG2,33.6 µM
same,IC50,[11],42.5 µM
same,IC50,MDA-MB-231,38.6 µM
CCCCCCCCC(CCCCCCCCC(=O)OC)SCC(=O)N[C@@H](CC(C)C)C(=O)OC (stereo partly specified),MIC,Micrococcus luteus [1],> 125 µg/mL
same,MIC,Staphylococcus aureus [2],> 125 µg/mL
same,MIC,Staphylococcus aureus [3],> 125 µg/mL
same,MIC,Candida albicans [4],> 125 µg/mL
same,MIC,Bacillus subtilis [5],> 125 µg/mL
same,MIC,Escherichia coli,> 125 µg/mL
same,MIC,Raoultella planticola,> 125 µg/mL
same,MIC,Pseudomonas aeruginosa,> 125 µg/mL
same,IC50,[10],215 µM
same,IC50,MDA-MB-231,152 µM
CCCCCCCCC(CCCCCCCCC(=O)OC)SCC(=O)N[C@H](C(=O)OC)c1c[nH]c2ccccc12 (stereo partly specified),MIC,Micrococcus luteus [1],> 125 µg/mL
same,MIC,Staphylococcus aureus [2],> 125 µg/mL
same,MIC,Staphylococcus aureus [3],> 125 µg/mL
same,MIC,Candida albicans [4],> 125 µg/mL
same,MIC,Bacillus subtilis [5],> 125 µg/mL
same,MIC,Escherichia coli,> 125 µg/mL
same,MIC,Raoultella planticola,> 125 µg/mL
same,MIC,Pseudomonas aeruginosa,> 125 µg/mL
CCCCCCCCC(CCCCCCCCC(=O)OC)SCC(=O)N[C@@H](C)C(=O)OC (stereo partly specified),MIC,Micrococcus luteus [1],7.8 µg/mL
same,MIC,Staphylococcus aureus [2],15.6 µg/mL
same,MIC,Staphylococcus aureus [3],7.8 µg/mL
same,MIC,Candida albicans [4],7.8 µg/mL
same,MIC,Bacillus subtilis [5],3.9 µg/mL
same,MIC,Escherichia coli,> 125 µg/mL
same,MIC,Raoultella planticola,> 125 µg/mL
same,MIC,Pseudomonas aeruginosa,> 125 µg/mL
same,MBC,Micrococcus luteus [6],7.8 µg/mL
same,MBC,Staphylococcus aureus [12],31.2 µg/mL
same,MBC,Staphylococcus aureus [13],15.6 µg/mL
same,MBC,Bacillus subtilis [7],7.8 µg/mL
same,IC50,Micrococcus luteus [8],4.1 µM
same,IC50,Staphylococcus aureus [14],9.3 µM
same,IC50,Staphylococcus aureus [15],3.2 µM
same,IC50,Bacillus subtilis [9],2.8 µM
same,MFC,Candida albicans [16],15.6 µg/mL
same,MIC,Candida albicans [16],7.8 µg/mL
same,MFC,Candida albicans [17],31.2 µg/mL
same,MIC,Candida albicans [17],15.6 µg/mL
same,MFC,Candida albicans [18],62.5 µg/mL
same,MIC,Candida albicans [18],31.2 µg/mL
same,MFC,Candida albicans [19],31.2 µg/mL
same,MIC,Candida albicans [19],31.2 µg/mL
same,MFC,Candida albicans [20],31.2 µg/mL
same,MIC,Candida albicans [20],15.6 µg/mL
same,MFC,Candida albicans [21],15.6 µg/mL
same,MIC,Candida albicans [21],7.8 µg/mL
same,MFC,Candida albicans [22],15.6 µg/mL
same,MIC,Candida albicans [22],15.6 µg/mL
same,MFC,Candida albicans [23],31.2 µg/mL
same,MIC,Candida albicans [23],15.6 µg/mL
same,MFC,Candida parapsilosis [24],7.8 µg/mL
same,MIC,Candida parapsilosis [24],7.8 µg/mL
same,MFC,[Candida] aaseri,31.2 µg/mL
same,MIC,[Candida] aaseri,15.6 µg/mL
same,MFC,Nakaseomyces glabratus,31.2 µg/mL
same,MIC,Nakaseomyces glabratus,31.2 µg/mL
same,MFC,Pichia kudriavzevii,15.6 µg/mL
same,MIC,Pichia kudriavzevii,15.6 µg/mL
same,MFC,Pichia sporocuriosa,31.2 µg/mL
same,MIC,Pichia sporocuriosa,15.6 µg/mL
same,IC50,[10],154 µM
same,IC50,HepG2,102 µM
same,IC50,[11],114 µM
same,IC50,MDA-MB-231,98.7 µM
same,Activity,Candida parapsilosis [25],1.41 µg/mL
same,Activity,Candida parapsilosis [26],0.63 µg/mL
same,Activity,Candida parapsilosis [27],0.38 µg/mL
same,Activity,Candida parapsilosis [28],0.11 µg/mL

# — ChEMBL document CHEMBL3745670, “Synthesis and biological evaluation of novel lipoamino acid derivatives” (Bioorg Med Chem Lett, 2016)
